Data taken from PMC11341722 (Nature Communications, 2024).
Like-named read-outs stand apart in the source and are kept apart here.

Experiments:
[1] = target: T1, B^0AT1 (SLC6A19) (Homo sapiens, UniProt Q695T7); experiment: Optimized radioactive L-[14C]leucine uptake; assay type: cell-based
T1 sequence (Q695T7 1-634): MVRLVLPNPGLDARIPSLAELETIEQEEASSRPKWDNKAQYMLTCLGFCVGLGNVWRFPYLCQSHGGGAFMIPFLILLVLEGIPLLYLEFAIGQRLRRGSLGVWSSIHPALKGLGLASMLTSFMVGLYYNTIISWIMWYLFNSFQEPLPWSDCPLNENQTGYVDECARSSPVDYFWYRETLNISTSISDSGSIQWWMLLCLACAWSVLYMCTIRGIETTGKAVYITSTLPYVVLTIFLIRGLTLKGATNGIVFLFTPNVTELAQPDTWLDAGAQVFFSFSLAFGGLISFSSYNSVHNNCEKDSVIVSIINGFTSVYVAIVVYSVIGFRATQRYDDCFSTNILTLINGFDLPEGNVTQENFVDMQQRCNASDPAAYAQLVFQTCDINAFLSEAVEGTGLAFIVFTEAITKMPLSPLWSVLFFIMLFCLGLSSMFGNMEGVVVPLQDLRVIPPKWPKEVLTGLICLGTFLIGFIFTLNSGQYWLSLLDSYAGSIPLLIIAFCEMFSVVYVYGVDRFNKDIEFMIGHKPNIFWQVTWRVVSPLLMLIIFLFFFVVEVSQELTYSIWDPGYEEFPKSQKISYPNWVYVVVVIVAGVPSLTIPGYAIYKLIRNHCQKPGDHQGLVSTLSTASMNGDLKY
T1 sequence (Q9HBJ8 15-222 partner): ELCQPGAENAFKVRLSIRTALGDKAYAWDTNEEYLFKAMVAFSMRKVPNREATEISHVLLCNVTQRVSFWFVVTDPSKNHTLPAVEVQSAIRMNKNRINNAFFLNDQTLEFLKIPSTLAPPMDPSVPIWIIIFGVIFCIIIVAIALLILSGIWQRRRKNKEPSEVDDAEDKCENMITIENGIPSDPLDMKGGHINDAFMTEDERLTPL

[2] = target: T1, B^0AT1 (SLC6A19); experiment: FLIPR membrane potential transport assay in CHO-BC cells; assay type: cell-based; conditions: read-out: inhibition at 30 µM
Method in brief: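 CHO cells (Flp-In) stably expressing B0AT1 with collectrin, passages <10, seeded at 60,000 cells/well overnight. Washed three times in HBSS + 5 mM glucose, pH 7.5. Preincubated 30 min at room temperature with test compound plus membrane-potential dye. Read fluorescence (ex 530/em 565 nm) every 10 s before and after adding L-leucine to 1.5 mM final, at room temperature.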

[3] = test system: B^0AT1; conditions: substrate; cited from earlier work
[4] = target: T1, B^0AT1 (SLC6A19); conditions: read-out: IC50 range of initially identified inhibitors; cited from earlier work

## CCNC(=O)/C=C/c1cccc(Br)c1 [Cinromide, cinromide]
[1]
  IC50: 0.8 ± 0.1 µM

## Cc1cc(Cl)cc(C)c1OCC(=O)NC(C)C [JX8, 2-(4-chloro-2,6-dimethylphenoxy)-N-isopropylacetamide]
[2]
  inhibition at 30 µM: 8%

## N[C@@H](Cc1c[nH]c2ccccc12)C(=O)O [L-tryptophan]
[3]
  Vmax relative to that of L-methionine: 10%

## CS(=O)(=O)Nc1ccc([N+](=O)[O-])cc1Oc1ccccc1 [Nimesulide, nimesulide]
[4]
  IC50: 10 to 100 µM

## CN1[C@@H]2CC[C@H]1C[C@@H](OC(c1ccccc1)c1ccccc1)C2 [benztropine]
[4]
  IC50: 10 to 100 µM
